From ChEMBL document CHEMBL3045677, “Sulfonamide-1,2,4-thiadiazole derivatives as antifungal and antibacterial agents: synthesis, biological evaluation, lipophilicity, and conformational studies” (2010)
Values after ≈ are worked out from the molar mass of the structure shown.

Tests used:
Fulvia fulva = experiment: Antifungal activity against Passalora fulva TK5318 at 28 degC measured after 72 hr by microdilution method; type: functional; settings: TK5318, 72 h
Procedure, shortened: (§1)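 Fungi were kept on malt agar at 4 °C. Spores were washed off with sterile 0.85% saline containing 0.1% Tween 80 and adjusted to about 1.0×10⁵ per well. Compounds were dissolved in DMSO (1 mg/ml stock) and serially diluted in malt broth with inoculum in 96-well plates, 72 h at 28 °C, for MIC. MFC came from subculture into fresh broth for a further 72 h at 28 °C.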

Aspergillus versicolor = experiment: Antifungal activity against Aspergillus versicolor ATCC 11730 at 28 degC measured after 72 hr by microdilution method; type: functional; settings: ATCC 11730, 72 h; procedure, shortened: as §1
Aspergillus flavus = experiment: Antifungal activity against Aspergillus flavus ATCC 9643 at 28 degC measured after 72 hr by microdilution method; type: functional; settings: ATCC 9643, 72 h; procedure, shortened: as §1
Aspergillus niger = experiment: Antifungal activity against Aspergillus niger ATCC 6275 at 28 degC measured after 72 hr by microdilution method; type: functional; settings: ATCC 6275, 72 h; procedure, shortened: as §1
Trichoderma viride = experiment: Antifungal activity against Hypocrea rufa IAM 5061 at 28 degC measured after 72 hr by microdilution method; type: functional; settings: IAM 5061, 72 h; procedure, shortened: as §1
Aspergillus fumigatus = experiment: Antifungal activity against plant isolate Aspergillus fumigatus at 28 degC measured after 72 hr by microdilution method; type: functional; procedure, shortened: as §1
Penicillium ochrochloron = experiment: Antifungal activity against Penicillium ochrochloron ATCC 9112 at 28 degC measured after 72 hr by microdilution method; type: functional; settings: ATCC 9112, 72 h; procedure, shortened: as §1
Talaromyces funiculosus = experiment: Antifungal activity against Talaromyces funiculosus ATCC 36839 at 28 degC measured after 72 hr by microdilution method; type: functional; settings: ATCC 36839, 72 h; procedure, shortened: as §1
Listeria monocytogenes [1] = experiment: Antibacterial activity against Listeria monocytogenes NCTC 7973 at […] degC measured after 72 hr by microdilution method; type: functional; settings: NCTC 7973, 72 h
Procedure, shortened: (§2)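 Bactericidal endpoint: after the 24 h broth microdilution (1.0×10⁴ CFU per well, LB broth, […] °C), wells were serially subcultured into plates of fresh broth and incubated a further 72 h. MBC was the lowest concentration with no visible growth, taken as 99.5% killing of the original inoculum.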

Proteus mirabilis [2] = experiment: Antibacterial activity against Proteus mirabilis at […] degC measured after 72 hr by microdilution method; type: functional; procedure, shortened: as §2
Salmonella typhimurium [3] = experiment: Antibacterial activity against Salmonella enterica subsp. enterica serovar TyphimuriumATCC 13311 at […] degC measured after 72 hr by microdilution method; type: functional, Salmonella enterica subsp. enterica serovar Typhimurium; settings: ATCC 13311, 72 h; procedure, shortened: as §2
Pseudomonas aeruginosa [4] = experiment: Antibacterial activity against Pseudomonas aeruginosa ATCC 27853 at […] degC measured after 72 hr by microdilution method; type: functional; settings: ATCC 27853, 72 h; procedure, shortened: as §2
Escherichia coli [5] = experiment: Antibacterial activity against Escherichia coli ATCC 35210 at […] degC measured after 72 hr by microdilution method; type: functional; settings: ATCC 35210, 72 h; procedure, shortened: as §2
Staphylococcus aureus [6] = experiment: Antibacterial activity against Staphylococcus aureus ATCC 6538 at […] degC measured after 72 hr by microdilution method; type: functional; settings: ATCC 6538, 72 h; procedure, shortened: as §2
Micrococcus flavus [7] = experiment: Antibacterial activity against Micrococcus flavus ATCC 10240 at […] degC measured after 72 hr by microdilution method; type: functional; settings: ATCC 10240, 72 h; procedure, shortened: as §2
Bacillus cereus [8] = experiment: Antibacterial activity against clinical isolate Bacillus cereus at […] degC measured after 72 hr by microdilution method; type: functional; procedure, shortened: as §2
Listeria monocytogenes [9] = experiment: Antibacterial activity against Listeria monocytogenes NCTC 7973 at […] degC measured after 24 hr by microdilution method; type: functional; settings: NCTC 7973, 24 h
Procedure, shortened: (§3)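 Bacteria suspended in sterile saline at 1.0×10⁵ CFU/ml and added at 1.0×10⁴ CFU per well to LB broth with compound (1 mg/ml) in 96-well plates. Incubated 24 h at […] °C. MIC was the lowest concentration without visible growth under a binocular microscope. OD 655 nm was read against a blank and a positive control.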

Salmonella typhimurium [10] = experiment: Antibacterial activity against Salmonella enterica subsp. enterica serovar Typhimurium ATCC 13311 at […] degC measured after 24 hr by microdilution method; type: functional; settings: ATCC 13311, 24 h; procedure, shortened: as §3
Pseudomonas aeruginosa [11] = experiment: Antibacterial activity against Pseudomonas aeruginosa ATCC 27853 at […] degC measured after 24 hr by microdilution method; type: functional; settings: ATCC 27853, 24 h; procedure, shortened: as §3
Proteus mirabilis [12] = experiment: Antibacterial activity against Proteus mirabilis at […] degC measured after 24 hr by microdilution method; type: functional; procedure, shortened: as §3
Escherichia coli [13] = experiment: Antibacterial activity against Escherichia coli ATCC 35210 at […] degC measured after 24 hr by microdilution method; type: functional; settings: ATCC 35210, 24 h; procedure, shortened: as §3
Staphylococcus aureus [14] = experiment: Antibacterial activity against Staphylococcus aureus ATCC 6538 at […] degC measured after 24 hr by microdilution method; type: functional; settings: ATCC 6538, 24 h; procedure, shortened: as §3
Bacillus cereus [15] = experiment: Antibacterial activity against clinical isolate Bacillus cereus at […] degC measured after 24 hr by microdilution method; type: functional; procedure, shortened: as §3
Micrococcus flavus [16] = experiment: Antibacterial activity against Micrococcus flavus ATCC 10240 at […] degC measured after 24 hr by microdilution method; type: functional; settings: ATCC 10240, 24 h; procedure, shortened: as §3

Row | Structure (SMILES) | MFC (Fulvia fulva) | MIC (Fulvia fulva) | MFC (Aspergillus versicolor) | MIC (Aspergillus versicolor) | MFC (Aspergillus flavus) | MIC (Aspergillus flavus) | MFC (Aspergillus niger) | MIC (Aspergillus niger) | MFC (Trichoderma viride) | MIC (Trichoderma viride) | MFC (Aspergillus fumigatus) | MIC (Aspergillus fumigatus) | MFC (Penicillium ochrochloron) | MIC (Penicillium ochrochloron) | MFC (Talaromyces funiculosus) | MIC (Talaromyces funiculosus) | MBC (Listeria monocytogenes [1]) | MBC (Proteus mirabilis [2]) | MBC (Salmonella typhimurium [3]) | MBC (Pseudomonas aeruginosa [4]) | further results
1 | COc1cc(Cc2nnc(Nc3ccc(C(F)(F)F)cc3)s2)c(S(=O)(=O)N2CCCC2)cc1OC | 75.6 µM (≈ 40 µg/mL) | 18.9 µM (≈ 9.99 µg/mL) | 37.8 µM (≈ 20 µg/mL) | 18.9 µM (≈ 9.99 µg/mL) | 37.8 µM (≈ 20 µg/mL) | 18.9 µM (≈ 9.99 µg/mL) | 37.8 µM (≈ 20 µg/mL) | 18.9 µM (≈ 9.99 µg/mL) | 18.9 µM (≈ 9.99 µg/mL) | 9.5 µM (≈ 5.02 µg/mL) | 37.8 µM (≈ 20 µg/mL) | 18.9 µM (≈ 9.99 µg/mL) | 37.8 µM (≈ 20 µg/mL) | 18.9 µM (≈ 9.99 µg/mL) | 37.8 µM (≈ 20 µg/mL) | 18.9 µM (≈ 9.99 µg/mL) | 18.9 µM (≈ 9.99 µg/mL) | 37.8 µM (≈ 20 µg/mL) | 18.9 µM (≈ 9.99 µg/mL) | 18.9 µM (≈ 9.99 µg/mL) | MBC (Escherichia coli [5]): 37.8 µM (≈ 20 µg/mL); MBC (Staphylococcus aureus [6]): 18.9 µM (≈ 9.99 µg/mL); MBC (Micrococcus flavus [7]): 37.8 µM (≈ 20 µg/mL); MBC (Bacillus cereus [8]): 18.9 µM (≈ 9.99 µg/mL); MIC (Listeria monocytogenes [9]): 18.9 µM (≈ 9.99 µg/mL); MIC (Salmonella typhimurium [10]): 9.5 µM (≈ 5.02 µg/mL); MIC (Pseudomonas aeruginosa [11]): 9.5 µM (≈ 5.02 µg/mL); MIC (Proteus mirabilis [12]): 18.9 µM (≈ 9.99 µg/mL); MIC (Escherichia coli [13]): 18.9 µM (≈ 9.99 µg/mL); MIC (Staphylococcus aureus [14]): 9.5 µM (≈ 5.02 µg/mL); MIC (Bacillus cereus [15]): 9.5 µM (≈ 5.02 µg/mL); MIC (Micrococcus flavus [16]): 18.9 µM (≈ 9.99 µg/mL)
2 | COc1cc(Cc2nnc(Nc3ccc(Cl)cc3)s2)c(S(=O)(=O)N2CCCCC2)cc1OC | 19.7 µM (≈ 10 µg/mL) | 9.8 µM (≈ 4.99 µg/mL) | 19.7 µM (≈ 10 µg/mL) | 9.8 µM (≈ 4.99 µg/mL) | 19.7 µM (≈ 10 µg/mL) | 9.8 µM (≈ 4.99 µg/mL) | 39.4 µM (≈ 20.1 µg/mL) | 19.7 µM (≈ 10 µg/mL) | 19.7 µM (≈ 10 µg/mL) | 9.8 µM (≈ 4.99 µg/mL) | 39.4 µM (≈ 20.1 µg/mL) | 19.7 µM (≈ 10 µg/mL) | 39.4 µM (≈ 20.1 µg/mL) | 19.7 µM (≈ 10 µg/mL) | 39.4 µM (≈ 20.1 µg/mL) | 19.7 µM (≈ 10 µg/mL) | 78.8 µM (≈ 40.1 µg/mL) | 78.7 µM (≈ 40.1 µg/mL) | 19.7 µM (≈ 10 µg/mL) | 19.7 µM (≈ 10 µg/mL) | MBC (Escherichia coli [5]): 39.4 µM (≈ 20.1 µg/mL); MBC (Staphylococcus aureus [6]): 39.4 µM (≈ 20.1 µg/mL); MBC (Micrococcus flavus [7]): 39.4 µM (≈ 20.1 µg/mL); MBC (Bacillus cereus [8]): 19.7 µM (≈ 10 µg/mL); MIC (Listeria monocytogenes [9]): 39.4 µM (≈ 20.1 µg/mL); MIC (Salmonella typhimurium [10]): 9.8 µM (≈ 4.99 µg/mL); MIC (Pseudomonas aeruginosa [11]): 9.8 µM (≈ 4.99 µg/mL); MIC (Proteus mirabilis [12]): 19.7 µM (≈ 10 µg/mL); MIC (Escherichia coli [13]): 19.7 µM (≈ 10 µg/mL); MIC (Staphylococcus aureus [14]): 19.7 µM (≈ 10 µg/mL); MIC (Bacillus cereus [15]): 9.8 µM (≈ 4.99 µg/mL); MIC (Micrococcus flavus [16]): 19.7 µM (≈ 10 µg/mL)
